Experimental data taken from ChEMBL document CHEMBL3259712, “New 5-unsubstituted dihydropyridines with improved CaV1.3 selectivity as potential neuroprotective agents against ischemic injury” (J Med Chem, 2014).

Experiments:
[1] = system: SH-SY5Y; test: Neuroprotective activity against rotenone-oligomycin A-induced oxidative stress in human SH-SY5Y cells assessed as protection incubated with rot/oligo for 8 hrs followed by treated with compound at 5 uM for 16 hrs by MTT assay relative to control; assay type: functional
Summary of the method: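 SH-SY5Y cells cultured 24 h, then exposed to rotenone/oligomycin A (30/10 μM) for 8 h at 37 °C. Stressor was removed and cells incubated 16 h with compound in 1% FBS medium. Melatonin 0.3 μM was the positive control, and compounds were used at 5 μM. Viability by MTT; % protection against basal as 100%, normalized to rot/olig toxicity; five to seven cultures in triplicate.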

[2] = target: Voltage-dependent L-type calcium channel subunit alpha-1C (Rattus norvegicus, UniProt P22002); test: Inhibition of rat Cav1.2 channel in rat mesenteric artery assessed as relaxation of 70 mM K+ induced contraction; assay type: tissue-based; conditions: for inhibition (INH): rat
Summary of the method: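 Third-order mesenteric artery segments (2 mm) from 6-month-old Wistar Kyoto rats on a wire myograph, isometric tension, Krebs−Henseleit at 37 °C, pH 7.4. Segments equilibrated, stretched to optimal diameter, tested with 120 mM KCl, endothelium checked with 10 μM acetylcholine.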

[3] = system: SH-SY5Y; test: Neuroprotective activity against rotenone-oligomycin A-induced oxidative stress in human SH-SY5Y cells assessed as survival incubated with rot/oligo for 8 hrs followed by treated with compound at 5 uM for 16 hrs by MTT assay (Rvb =70.6 +/- 1.8%); assay type: functional; conditions: read-out: Survival
Summary of the method: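 SH-SY5Y cells cultured 24 h, then exposed to rotenone/oligomycin A (30/10 μM) for 8 h at 37 °C. Stressor removed; compound in 1% FBS medium added for 16 h. DMSO-only control. MTT reduction (5 mg/mL, 2 h, 37 °C; OD 540 nm). Survival relative to untreated basal; mean ± SEM of five to seven cultures in triplicate.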

[4] = system: SH-SY5Y; test: Neuroprotective activity against K+ induced Ca2+ overload in human SH-SY5Y cells assessed as survival at 5 uM after 24 hrs by MTT assay (reference value: 52.1 +/- 3.5%); assay type: functional; conditions: read-out: Survival
[5] = system: SH-SY5Y; test: Neuroprotective activity against K+ induced Ca2+ overload in human SH-SY5Y cells assessed as protection at 5 uM after 24 hrs by MTT assay relative to control; assay type: functional
Summary of the method: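 SH-SY5Y cells, 1 × 10⁵/well, 1% FBS medium, up to 13 passages. Compound diluted from 10⁻² M DMSO stock to 5 μM and co-incubated 24 h with 70 mM K⁺ (hypertonic); DMSO-only controls. MTT at 5 mg/mL for 2 h at 37 °C, read at 540 nm. % protection computed against basal as 100% survival and normalized to K⁺ toxicity; at least five cultures in triplicate.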

[6] = system: SH-SY5Y; test: Neuroprotective activity against rotenone-oligomycin A-induced oxidative stress in human SH-SY5Y cells assessed as survival at 5 uM co-incubated rot/oligo for 24 hrs by MTT assay (Rvb =65.6 +/- 1.3%); assay type: functional; conditions: read-out: Survival
[7] = target: Voltage-dependent L-type calcium channel subunit alpha-1D (Homo sapiens, UniProt Q01668); test: Inhibition of human Cav1.3 channel in human SH-SY5Y cells assessed as 70 mM K+ induced calcium elevation compound treated 15 mins before stimulus by Fluo-4/AM assay; assay type: cell-based
Summary of the method: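 SH-SY5Y cells grown 2 days, loaded with 10 μM Fluo-4/AM for 1 h at 37 °C in serum-free medium, washed with Krebs-HEPES and held 15 min at room temperature. Compound applied 15 min before 70 mM KCl.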

[8] = system: SH-SY5Y; test: Neuroprotective activity against rotenone-oligomycin A-induced oxidative stress in human SH-SY5Y cells assessed as protection at 5 uM co-incubated rot/oligo for 24 hrs by MTT assay relative to control; assay type: functional
Summary of the method: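 SH-SY5Y cells in 1% FBS medium co-incubated 24 h with compound and rotenone/oligomycin A (30/10 μM). Melatonin 0.3 μM was the positive control, and compounds were used at 5 μM. Viability by MTT reduction at 540 nm. % protection computed against basal as 100% and normalized to rot/olig toxicity; five to seven cultures in triplicate.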

[9] = system: Hippocampus; test: Neuroprotective activity against oxygen-glucose deprivation induced-oxidative stress in rat hippocampal slices assessed as maximum protection treated at 10 uM during 120 mins of reoxygenation period by MTT assay (Rvb =40%); assay type: functional
Summary of the method: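 Transverse hippocampal slices ([…] as printed) from adult male Sprague−Dawley rats (275−325 g). After 30 min stabilization, 15 min OGD at 37 °C in glucose-free Krebs (2-deoxyglucose) under 95% N₂/5% CO₂, then 120 min reoxygenation in oxygenated Krebs with compound (1, 3, 10 μM) present. MTT at 0.5 mg/mL for 30 min at 37 °C; control slices set as 100%; five experiments.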

[10] = Selectivity ratio of IC50 for human Cav1.3 channel to IC50 for rat Cav1.2 channel

Chain of Voltage-dependent L-type calcium channel subunit alpha-1C (P22002 whole entry): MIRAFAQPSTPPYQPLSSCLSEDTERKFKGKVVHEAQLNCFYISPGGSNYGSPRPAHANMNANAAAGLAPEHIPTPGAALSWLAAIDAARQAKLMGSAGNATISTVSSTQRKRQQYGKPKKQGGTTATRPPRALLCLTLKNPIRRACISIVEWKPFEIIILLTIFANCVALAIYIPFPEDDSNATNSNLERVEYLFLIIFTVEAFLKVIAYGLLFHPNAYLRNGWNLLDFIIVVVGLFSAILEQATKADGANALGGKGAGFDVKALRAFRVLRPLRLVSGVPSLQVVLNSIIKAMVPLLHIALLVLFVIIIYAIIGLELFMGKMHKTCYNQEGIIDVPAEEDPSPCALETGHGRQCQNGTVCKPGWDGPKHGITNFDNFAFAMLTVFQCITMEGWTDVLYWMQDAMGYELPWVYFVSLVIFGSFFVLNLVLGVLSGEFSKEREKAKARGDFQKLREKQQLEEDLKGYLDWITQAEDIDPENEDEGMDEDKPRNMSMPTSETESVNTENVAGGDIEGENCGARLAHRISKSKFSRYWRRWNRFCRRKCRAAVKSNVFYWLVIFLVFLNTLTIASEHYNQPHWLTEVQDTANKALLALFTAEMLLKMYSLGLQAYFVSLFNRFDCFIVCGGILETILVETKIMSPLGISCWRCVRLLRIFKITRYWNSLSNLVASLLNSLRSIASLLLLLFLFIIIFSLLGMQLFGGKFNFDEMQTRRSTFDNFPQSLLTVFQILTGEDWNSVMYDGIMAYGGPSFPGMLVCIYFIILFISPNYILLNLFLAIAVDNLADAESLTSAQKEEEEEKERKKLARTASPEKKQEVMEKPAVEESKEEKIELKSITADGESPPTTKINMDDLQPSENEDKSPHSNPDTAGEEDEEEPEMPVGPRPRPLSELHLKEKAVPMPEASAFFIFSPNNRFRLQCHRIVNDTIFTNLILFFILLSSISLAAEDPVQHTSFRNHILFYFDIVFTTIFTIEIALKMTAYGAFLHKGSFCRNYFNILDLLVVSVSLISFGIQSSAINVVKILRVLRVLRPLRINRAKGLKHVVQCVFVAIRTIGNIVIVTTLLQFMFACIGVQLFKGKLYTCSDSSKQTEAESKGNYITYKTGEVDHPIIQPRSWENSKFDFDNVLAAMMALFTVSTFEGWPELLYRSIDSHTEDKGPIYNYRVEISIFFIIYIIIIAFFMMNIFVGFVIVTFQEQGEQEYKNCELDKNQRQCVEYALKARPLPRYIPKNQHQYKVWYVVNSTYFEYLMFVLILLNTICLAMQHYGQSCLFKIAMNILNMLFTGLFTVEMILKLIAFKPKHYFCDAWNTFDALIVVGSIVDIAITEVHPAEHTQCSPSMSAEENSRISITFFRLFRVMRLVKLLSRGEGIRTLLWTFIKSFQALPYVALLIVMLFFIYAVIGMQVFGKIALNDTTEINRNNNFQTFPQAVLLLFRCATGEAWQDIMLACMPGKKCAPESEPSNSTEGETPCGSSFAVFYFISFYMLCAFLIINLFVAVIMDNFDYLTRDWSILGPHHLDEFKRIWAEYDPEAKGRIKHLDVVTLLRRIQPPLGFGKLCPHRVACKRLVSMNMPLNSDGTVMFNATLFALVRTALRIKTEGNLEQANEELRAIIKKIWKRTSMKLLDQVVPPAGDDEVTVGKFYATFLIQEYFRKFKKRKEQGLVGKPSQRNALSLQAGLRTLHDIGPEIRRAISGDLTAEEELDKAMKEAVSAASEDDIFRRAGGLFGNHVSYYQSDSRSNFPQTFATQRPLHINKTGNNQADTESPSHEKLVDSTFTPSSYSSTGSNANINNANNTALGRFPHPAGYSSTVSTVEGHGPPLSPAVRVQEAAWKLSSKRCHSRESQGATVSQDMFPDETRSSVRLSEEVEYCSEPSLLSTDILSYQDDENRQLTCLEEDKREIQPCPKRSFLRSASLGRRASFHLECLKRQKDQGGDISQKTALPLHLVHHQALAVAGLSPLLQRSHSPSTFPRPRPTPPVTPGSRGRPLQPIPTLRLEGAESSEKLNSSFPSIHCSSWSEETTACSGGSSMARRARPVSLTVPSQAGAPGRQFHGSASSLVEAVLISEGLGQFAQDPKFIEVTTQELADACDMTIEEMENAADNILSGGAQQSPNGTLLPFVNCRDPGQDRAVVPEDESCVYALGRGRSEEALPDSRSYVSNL
Chain of Voltage-dependent L-type calcium channel subunit alpha-1D (Q01668 whole entry): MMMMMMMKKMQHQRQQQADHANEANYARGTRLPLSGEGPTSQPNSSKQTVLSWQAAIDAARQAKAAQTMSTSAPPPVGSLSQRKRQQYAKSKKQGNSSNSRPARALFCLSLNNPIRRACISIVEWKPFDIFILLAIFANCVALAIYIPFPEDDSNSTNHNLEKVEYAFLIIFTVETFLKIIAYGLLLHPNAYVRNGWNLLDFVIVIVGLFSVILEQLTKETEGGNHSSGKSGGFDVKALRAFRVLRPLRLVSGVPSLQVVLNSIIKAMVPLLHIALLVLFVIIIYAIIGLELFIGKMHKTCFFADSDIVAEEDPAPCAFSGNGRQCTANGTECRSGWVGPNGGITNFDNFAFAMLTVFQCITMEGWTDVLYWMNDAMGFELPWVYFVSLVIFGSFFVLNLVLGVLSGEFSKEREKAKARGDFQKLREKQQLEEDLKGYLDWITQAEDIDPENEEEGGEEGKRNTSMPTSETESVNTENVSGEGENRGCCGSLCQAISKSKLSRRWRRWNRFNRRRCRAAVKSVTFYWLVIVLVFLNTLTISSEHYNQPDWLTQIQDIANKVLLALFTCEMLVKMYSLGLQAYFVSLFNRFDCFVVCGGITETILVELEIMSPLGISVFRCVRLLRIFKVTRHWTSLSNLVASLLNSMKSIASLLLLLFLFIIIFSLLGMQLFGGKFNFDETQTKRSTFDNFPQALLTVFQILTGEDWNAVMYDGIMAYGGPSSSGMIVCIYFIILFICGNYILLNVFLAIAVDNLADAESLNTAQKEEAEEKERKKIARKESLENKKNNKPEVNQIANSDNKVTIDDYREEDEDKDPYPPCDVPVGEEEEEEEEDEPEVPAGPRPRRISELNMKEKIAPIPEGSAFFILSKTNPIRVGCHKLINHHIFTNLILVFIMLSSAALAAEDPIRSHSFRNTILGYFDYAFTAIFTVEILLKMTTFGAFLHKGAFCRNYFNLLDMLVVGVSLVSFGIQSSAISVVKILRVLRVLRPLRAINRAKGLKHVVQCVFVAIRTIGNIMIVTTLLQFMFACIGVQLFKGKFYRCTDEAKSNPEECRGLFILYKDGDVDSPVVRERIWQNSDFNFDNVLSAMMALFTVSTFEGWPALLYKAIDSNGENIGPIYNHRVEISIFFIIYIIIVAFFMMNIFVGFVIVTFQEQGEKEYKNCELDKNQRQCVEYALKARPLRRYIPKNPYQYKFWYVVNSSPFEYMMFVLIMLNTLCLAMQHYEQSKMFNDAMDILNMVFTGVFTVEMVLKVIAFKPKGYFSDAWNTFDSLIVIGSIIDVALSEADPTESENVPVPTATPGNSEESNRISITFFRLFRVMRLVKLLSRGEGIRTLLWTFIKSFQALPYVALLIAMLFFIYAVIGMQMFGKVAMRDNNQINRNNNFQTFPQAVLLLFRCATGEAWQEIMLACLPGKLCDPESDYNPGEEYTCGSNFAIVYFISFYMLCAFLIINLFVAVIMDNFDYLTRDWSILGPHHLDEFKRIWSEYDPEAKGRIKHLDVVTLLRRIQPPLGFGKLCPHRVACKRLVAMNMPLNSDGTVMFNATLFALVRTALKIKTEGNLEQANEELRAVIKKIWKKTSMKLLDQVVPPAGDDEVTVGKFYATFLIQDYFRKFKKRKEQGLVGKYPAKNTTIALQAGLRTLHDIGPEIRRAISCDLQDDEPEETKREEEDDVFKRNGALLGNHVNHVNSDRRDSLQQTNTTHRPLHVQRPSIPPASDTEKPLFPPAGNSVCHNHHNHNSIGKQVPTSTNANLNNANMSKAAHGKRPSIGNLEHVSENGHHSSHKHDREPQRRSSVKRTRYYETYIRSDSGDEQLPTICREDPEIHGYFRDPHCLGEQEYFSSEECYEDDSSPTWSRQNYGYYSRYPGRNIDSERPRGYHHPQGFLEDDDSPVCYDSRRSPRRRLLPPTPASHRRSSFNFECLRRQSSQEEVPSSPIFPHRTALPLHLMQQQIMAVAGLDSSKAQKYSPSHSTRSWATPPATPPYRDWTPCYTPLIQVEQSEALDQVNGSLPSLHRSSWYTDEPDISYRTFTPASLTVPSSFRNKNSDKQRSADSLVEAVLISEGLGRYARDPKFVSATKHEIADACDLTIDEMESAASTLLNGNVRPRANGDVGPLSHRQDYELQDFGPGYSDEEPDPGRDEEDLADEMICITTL

Row | Compound | Activity [1] [%] | inhibition (INH) [2] | viability at 5 µM [3] [%] | viability at 5 µM [4] [%] | Activity [5] [%] | viability at 5 µM [6] [%] | IC50 [7] [µM] | Activity [8] [%] | inhibition [7] [%] | Activity [9] [%] | IC50 [2] [µM] | Ratio IC50 [10]
1 | COc1ccc(C2C=C(c3ccccc3)NC(C)=C2C(=O)SC(C)(C)C)cc1 (configuration not stated) | 38.6 | Dose-dependent effect | 81.8 | 66.7 | 31.3 | 82.3 | 26.8 | 45.7 | – | – | – | –
2 | CCOC(=O)C1=C(C)NC(c2ccc(Cl)cc2)=CC1c1cccc(OC)c1 (configuration not stated) | 20.5 | – | 76.6 | 72.7 | 40.1 | 81.9 | 15.1 | 47.8 | 48 | – | – | –
3 | CCOC(=O)C1=C(C)NC(c2ccc(Cl)cc2)=CC1c1ccccc1 (configuration not stated) | – | – | – | 69.4 | 36.6 | 82.7 | 9.3 | 46.2 | – | – | – | –
4 | CCOC(=O)C1=C(C)NC(c2ccc(C)cc2)=CC1c1cccs1 (configuration not stated) | 25.6 | – | 77.5 | 75.6 | 50.7 | 81.9 | 14.9 | 45.3 | 36 | – | – | –
5 | CCOC(=O)C1=C(CC)NC(c2ccccc2)=CC1c1ccccc1 (configuration not stated) | – | – | – | 67.3 | 31.4 | 77.4 | 12.8 | 32.8 | – | – | – | –
6 | CC1=C(C(=O)SC(C)(C)C)C(c2ccc(C)cc2)C=C(c2ccc(C)cc2)N1 (configuration not stated) | – | – | – | 69.9 | 36.2 | 79.9 | > 100 | 36.2 | – | – | – | –
7 | CCOC(=O)C1=C(C)NC(c2ccc(Cl)cc2)=CC1c1ccccc1[N+](=O)[O-] (configuration not stated) | – | – | – | 59.3 | 13.7 | 60 | 57.1 | – | – | – | – | –
8 | CCOC(=O)C1=C(C)NC(c2ccco2)=CC1c1ccc(C)cc1 (configuration not stated) | 33.2 | Dose-dependent effect | 79.9 | 68.5 | 32 | 78 | 55.5 | 36.6 | – | – | – | –
9 | CCOC(=O)C1=C(C)NC(c2ccccc2)=CC1c1ccc(OC)cc1 (configuration not stated) | 42 | Dose-dependent effect | 83.5 | 69.4 | 34.1 | 81.3 | 29.8 | 46.2 | – | – | – | –
10 | CC(=O)C1=C(C)NC(c2ccccc2)=CC1c1ccccc1 (configuration not stated) | 21.7 | Dose-dependent effect | 76.7 | 67.4 | 32.5 | 87.3 | 27.1 | 61.9 | – | – | – | –
11 | CCOC(=O)C1=C(C)NC(c2ccccc2)=CC1c1ccc([N+](=O)[O-])cc1 (configuration not stated) | – | – | – | 64.6 | 23.5 | 64.6 | 12.2 | – | – | – | – | –
12 | CC1=C(C(=O)SC(C)(C)C)C(/C(C)=C/c2ccccc2)C=C(c2ccccc2)N1 (configuration not stated) | 52.2 | Dose-dependent effect | 86.2 | 69 | 35.3 | 83.7 | 63.1 | 52.4 | – | 45 | 20.3 | 3.1
